Measured values of several laboratories.
Each line is one published result; the experiments were not run side by side.
Target: Serine/threonine-protein kinase 24 (STK24, Homo sapiens, UniProt Q9Y6E0)

SMILES	effect on	technique	concentration	remaining binding [%]
CC1CCCN1c1nccc(-c2cnn3ncccc23)n1 (stereo not shown)	binding	–	1 µM	100
O=C(NC[C@@H]1[C@H]2CN(C(=O)OCc3cc(C(F)(F)F)cc(C(F)(F)F)c3)C[C@@H]12)c1ccc2[nH]nnc2c1	cell-free assay	competition with immobilised ligand	1 µM	90
Nc1ncc2c(n1)-c1c([nH]c3ccc(C#CC4CC4)cc13)CCCC2	binding	competition with immobilised ligand	1 µM	80
C[C@H](c1cccc(C#N)c1)n1cc(Cl)cc(C(N)=O)c1=N	cell-free assay	competition with immobilised ligand	1 µM	89
CN(CCCC(F)(F)F)c1nccc(-c2cnn3ncccc23)n1	binding	–	1 µM	100
CNC(=O)[C@@H]1CC[C@@H](n2c(-c3ccc4cnccc4c3)nc3ccc(C(=O)NCc4cccc(C(N)=O)c4)cc32)C1	binding	competition with immobilised ligand	1 µM	100
O=C(NCCCN1CCOCC1)c1ccc(Nc2ncc(Cl)c(-c3ccc(Cl)s3)n2)cc1	binding	competition with immobilised ligand	1 µM	17
c1cnn2ncc(-c3ccnc(N4CCC45COC5)n3)c2c1	binding	–	1 µM	74
COc1cnc(Nc2cccc(S(N)(=O)=O)c2)nc1N1CCN(c2ccccc2)C(=O)C1	binding	competition with immobilised ligand	1 µM	97
O=C(Nc1c[nH]nc1C(=O)NC1CCNCC1)c1cc(F)cc(F)c1	binding	competition with immobilised ligand	1 µM	91
N[C@H]1CCN(c2nccc(-c3cnn4ncccc34)n2)C1	binding	–	1 µM	83
FC(F)(F)Oc1cccc(-c2cnc3ccc(-c4ccncc4)nn23)c1	cell-free assay	competition with immobilised ligand	5 µM	86
CN(C(=O)c1ccccc1)c1cc(N(C)c2ccc3c(c2)CCc2ccc(C(=O)NCCN4CCOCC4)cc2C3=O)ccc1F	cell-free assay	competition with immobilised ligand	1 µM	100
CN(C)c1nccc(-c2cnn3ncccc23)n1	binding	–	1 µM	100
FC(F)(F)c1ccc2c(c1)nc(-c1cccnc1)n2C1CC1	cell-free assay	competition with immobilised ligand	1 µM	100
O=C(NCCCN1CCOCC1)c1ccc(Nc2nccc(-c3cc4ccccc4s3)n2)cc1	binding	competition with immobilised ligand	1 µM	39
CCS(=O)(=O)c1cc2cc(C[C@](O)(CC(C)(C)c3ccc(F)cc3C(N)=O)C(F)(F)F)[nH]c2cn1	cell-free assay	competition with immobilised ligand	1 µM	86
Cc1cnc(Nc2ccc(C(=O)N3CCC(N4CCCC4)CC3)cc2)nc1-c1cc2ccccc2s1	binding	competition with immobilised ligand	1 µM	84
CCN1CCN(Cc2ccc(C(=O)Nc3ccc(C)c(Oc4ccc5c(c4)CC(=O)N5)c3)cc2C(F)(F)F)CC1	binding	competition with immobilised ligand	1 µM	94
